Measured values published in ChEMBL document CHEMBL3763019, “Discovery of benzenesulfonamide derivatives as potent PI3K/mTOR dual inhibitors with in vivo efficacies against hepatocellular carcinoma” (Bioorg Med Chem, 2016).

Assays:
Mus musculus = test: Toxicity in BALB/C nude mouse xenografted with human Bel7404 cells assessed as mortality at 30 mg/kg, po qd for 14 consecutive days; type: organism-based; conditions: in vivo
Summary of the method: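 Male BALB/C nude mice were implanted with BEL-7404 cells. When tumors reached 100–300 mm³ (after 12 days), mice were randomized to 6 per treatment group and 8 controls. The drug, suspended in 5% polysorbate 80 in water, was given orally once daily for 14 days from day 13. Body weight and mortality were tracked during dosing, and mice were sacrificed on day 29.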

[1] = Antiproliferative activity against human LOXIMVI cells incubated for 48 hrs by sulforhodamine B assay; type: functional; conditions: LOX IMVI
Summary of the method: (§1)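 Run externally by the US National Cancer Institute as part of its 60 human cancer cell line cytotoxicity screen (NCI-60).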

[2] = Antiproliferative activity against human HOP92 cells incubated for 48 hrs by sulforhodamine B assay; type: functional; conditions: HOP-92, 48 h
[3] = Antiproliferative activity against human OVCAR3 cells incubated for 48 hrs by sulforhodamine B assay; type: functional; conditions: OVCAR-3, 48 h; summary of the method: as §1
[4] = read-out: pLC50 (the source's name) (converted)

Structure (SMILES): COc1ncc(-c2ccc3nccc(C#CCN4CCN(S(C)(=O)=O)CC4)c3c2)cc1NS(=O)(=O)c1ccc(F)cc1F
- Activity (Mus musculus): Non-toxic
- GI50 [1]: 0.0813 µM
- CC50 [1, 4]: 5.62 µM
- TGI ([1]; read-out: pTGI (converted)): 1.35 µM
- GI50 [2]: 0.0138 µM
- CC50 [2, 4]: 58.9 µM
- GI50 [3]: 0.0513 µM
- CC50 [3, 4]: 6.61 µM
- TGI ([3]; read-out: pTGI (converted)): 1.1 µM
